Compound activity as filed in PubChem BioAssay.
In the library only some 3.3% were active in any assay of this set; here they are far more common.
SIAE primary – human SIAE inhibitors, primary screen, biochemical, fluorescence polarization, FP-Rh probe, 1536-well HTS; SIAE FP-Rh probe binding; inhibition, % at 9.66 µM; 0.69% of 370,000 active;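 active = inhibition above a cutoff: mean of compounds within the control limits plus 3 SD of those, cut at about 17% in these data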
Target sequence (Q9HAT2 whole entry, looked up): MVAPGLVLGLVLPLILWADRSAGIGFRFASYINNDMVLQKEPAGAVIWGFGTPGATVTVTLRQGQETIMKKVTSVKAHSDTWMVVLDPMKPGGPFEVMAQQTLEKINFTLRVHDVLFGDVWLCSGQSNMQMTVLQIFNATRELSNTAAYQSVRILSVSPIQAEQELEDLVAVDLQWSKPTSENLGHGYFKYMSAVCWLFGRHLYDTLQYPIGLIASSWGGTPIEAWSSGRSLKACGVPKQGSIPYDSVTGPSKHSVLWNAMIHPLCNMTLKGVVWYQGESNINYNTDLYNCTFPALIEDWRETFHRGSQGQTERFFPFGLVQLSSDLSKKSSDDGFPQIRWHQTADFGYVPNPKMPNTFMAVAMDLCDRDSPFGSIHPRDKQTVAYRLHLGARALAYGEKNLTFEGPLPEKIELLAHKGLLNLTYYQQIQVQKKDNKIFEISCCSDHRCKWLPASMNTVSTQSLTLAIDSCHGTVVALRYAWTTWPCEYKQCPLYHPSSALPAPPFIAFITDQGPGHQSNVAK
rCAG binder – binders of r(CAG) RNA repeats, primary screen, biochemical, fluorescence; AID 651821, 2012; r(CAG) RNA repeat, TO-PRO-1 dye displacement fluorescence; inhibition, % at 3 µM; 1.3% of 370,000 active;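 active = inhibition above the plate cutoff, the mean of all test compounds on that plate plus 3 SD, cut at about 35% in these data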;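 note: higher means more dye released from RNA so lower well fluorescence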
TCR-CD3 inh – inhibitors of human TCR-CD3 interaction, primary screen, biochemical, fluorescence, TAMRA-labeled TCR probe; 0.37% of 360,000 active; inhibition, % at 9.4 µM; in the data active = inhibition above about 19%;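 note: recombinant mutant TCR 2C K166C tagged with TAMRA read by polarization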
mABHD4 FP – ABHD4 inhibitors, primary screen, biochemical, fluorescence polarization, mouse; 0.54% of 370,000 active; inhibition, % at 8.92 µM; purified mABHD4, FP-Rh probe fluorescence polarization;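 active = inhibition exceeding the mean over every tested compound plus 3 SD, cut at about 30% in these data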
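Test system: mABHD4 protein | Buffer or medium: HEPES pH 7.0 buffer, 150 mM NaCl, 0.01% Pluronic F-127 | Probe or stimulus: FP-Rh fluorescent activity-based probe, added after compound pre-incubation | Timing: Pre-incubation 45 min, probe exposure 60 min, at 25 °C | Technique: Fluorescence polarization, excitation 525 nm, emission 598 nm, BODIPY TMR filters | Repeats: Single well per compound (singlicate)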
PRMT1 FP inh – PRMT1 methyltransferase inhibitors, primary screen, biochemical, fluorescence polarization | 1.3% of 370,000 active | inhibition, % at 2.79 µM | recombinant PRMT1, activity-based probe fluorescence polarization | AID 652257, 2013;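 active = inhibition above about 21% made by adding two undisclosed values, limit read from the data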
PRMT1 confirm – PRMT1 methyltransferase inhibitors, confirmation, biochemical, fluorescence polarization, triplicate | inhibition, % at 2.79 µM | recombinant His-PRMT1, activity-based probe fluorescence polarization | shares compounds with PRMT1 FP inh | 42% of 3,300 active;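 active = mean inhibition across replicates above the hit cutoff derived for the earlier primary screen, cut at about 22% in these data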
mABHD4 conf – ABHD4 inhibitors, retest, confirmation, biochemical, fluorescence polarization, mouse. shares compounds with mABHD4 FP. purified mABHD4, FP-Rh probe fluorescence polarization. inhibition, % at 8.92 µM. 55% of 1,800 active. AID 720658, 2013;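 active = mean inhibition across replicates above the hit cutoff set in the primary screen, cut at about 30% in these data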
SIAE inh conf – human SIAE inhibitors, retest, confirmation, biochemical, fluorescence polarization, FP-Rh probe, triplicate. shares compounds with SIAE primary. SIAE FP-Rh activity-based probe. inhibition, % at 9.66 µM. 13% of 2,300 active. AID 1117263, 2014;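 active = mean inhibition of the replicates above the hit cutoff set in the primary screen, cut at about 17% in these data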;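 note: inhibitors lower polarization as more probe stays unbound to SIAE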
Of the large screens only hits and unclear results are named; the others gave an inactive call (follow-up assays come after a bar, where shown); ! = not confirmed by another sample.

CN(C)c1cccc(C(=O)N2CCCC(CCC(=O)NCc3ccccc3F)C2)c1 (stereo unspecified)	none
CC(C)c1c(C(=O)N/N=C/c2ccc3c(c2)OCO3)nnn1-c1nonc1N	none
Cc1ccc(CSc2nnc(-c3cc(-c4ccc(C)cc4)n[nH]3)n2N)cc1	none (no result: TCR-CD3 inh)
COc1ccc(Nc2cc(C)c3c(O)cccc3n2)cc1	none
O=C1C2C3C=CC(C3=C3CCCCC3)C2C(=O)N1c1ccccc1 (stereo unspecified)	SIAE primary 19.1, PRMT1 FP inh 43.2 | PRMT1 confirm inactive | SIAE inh conf inactive
CCOC(=O)c1c(-c2ccccc2)[nH]c2ccc(O)cc12	mABHD4 FP 31 | mABHD4 conf 42
CCN1CCN(C(=S)c2ccc(OCC(=O)Nc3ccc(OC)cc3)cc2)CC1	none
CCOC(=O)C(C(=O)OCC)c1cc(Br)c2noc3c2c1C(=O)c1ccccc1-3	SIAE primary 22.3, PRMT1 FP inh 31.8 | PRMT1 confirm 53.5 | SIAE inh conf inactive
COc1ccc(S[C@]2(C(=O)N3CCN(C(C)=O)CC3)CC(=O)N(C(=O)c3ccccc3)[C@@H]2c2ccc(OC)cc2)cc1	SIAE primary 18.3, PRMT1 FP inh 83.2 (no result: TCR-CD3 inh) | PRMT1 confirm 82.1 | SIAE inh conf inactive
CCC(=O)Nc1nc(-c2ccc3c(c2)OCCO3)cs1	none
CC[C@@H](C)[C@H](CNC)NC[C@@H](Cc1cccc2ccccc12)NCCc1cccc(C(F)(F)F)c1	mABHD4 FP 49.5 | mABHD4 conf 50.8
C=CCn1c(O)c(C2=c3ccccc3=NC2=O)c2ccccc21	SIAE primary 27.6, mABHD4 FP 38.2, PRMT1 FP inh 41.8 | PRMT1 confirm 45.2 | mABHD4 conf 44.2 | SIAE inh conf inactive
COC(=O)CC1C(=O)NCCN1C(=O)c1ccccc1 (stereo unspecified)	none
NC(=Nc1ccc(N)cc1)C(N)=Nc1ccc(N)cc1	mABHD4 FP 31 | mABHD4 conf inactive
Cc1cccc(C(=O)OCC(=O)NC2CCCCCCC2)c1	none
CC(=O)c1ccc(S(=O)(=O)N2CCN(CC(=O)Nc3ccnn3C3CCCC3)CC2)cc1	none
Oc1ccc(/C=N/Nc2ccnc3cc(Cl)ccc23)cc1O	mABHD4 FP 35 | mABHD4 conf 63
CCNC(=S)NNC(=O)c1ccccn1	mABHD4 FP 54 | mABHD4 conf 55
O=[N+]([O-])c1cc(Br)cc(/C=N/n2cnnc2)c1O	none
CCn1c(SCC(=O)c2ccc(-c3ccccc3)cc2)nnc1-c1ccccc1OC	none (no result: TCR-CD3 inh)
OCC[C@@H]1C[C@@H](O)[C@H](O)[C@]2(OCCc3ccccc32)O1	none
CCC(C)C(=O)Nc1nc(C)c(-c2csc(Nc3cc(OC)ccc3OC)n2)s1 (stereo unspecified)	mABHD4 FP 38 | mABHD4 conf 62
C=CCS/C(N)=N\N=C\c1cc(Br)cc([N+](=O)[O-])c1O	mABHD4 FP 31 | mABHD4 conf inactive
CCCCCCn1c(=O)[nH]c2nc3cc(N)ccc3nc2c1=O	SIAE primary 18.1, mABHD4 FP 49.8, PRMT1 FP inh 124.0 | PRMT1 confirm 103.7 | mABHD4 conf 40.2 | SIAE inh conf inactive
COc1ccc(S(=O)(=O)N/N=C(/C)c2ccncc2)c(OC)c1	mABHD4 FP 71 | mABHD4 conf inactive
Cc1onc(-c2ccccc2)c1C(=O)NC(=S)Nc1sc2c(c1C#N)CCCC2	none
Cc1cccc(C=Nc2ccc3c4c(cccc24)CC3)c1O	SIAE primary 20.6, mABHD4 FP 33.5, PRMT1 FP inh 36.2 | PRMT1 confirm inactive | mABHD4 conf inactive | SIAE inh conf inactive
CC(C)(C)c1ccc(-c2csc(N3CCC(C(N)=O)CC3)n2)cc1	mABHD4 FP 35 (no result: rCAG binder, TCR-CD3 inh) | mABHD4 conf 37
Cc1ccc([C@@H]2C3COCC=C3C(C#N)=C(N)C2(C#N)C#N)o1 (stereo partly specified)	SIAE primary 18.1, PRMT1 FP inh 28.3 | PRMT1 confirm inactive | SIAE inh conf inactive
C=CCN(C(=O)[C@@H](C1CC1)[C@@H](O)c1ccc2ccccc2c1)c1ccccc1	none (no result: TCR-CD3 inh)
C/C(=N\NC(=O)c1ccccc1O)c1c(O)cc(C)oc1=O	none
O=C(CCl)N1c2ccccc2Oc2ccc3ccccc3c21	SIAE primary 22.0, TCR-CD3 inh 22.3, mABHD4 FP 62.4, PRMT1 FP inh 60.3 | PRMT1 confirm 40.2 | mABHD4 conf inactive | SIAE inh conf inactive
Cc1ccc(Cn2cccc2/C=N/NC(=S)Nc2ccc(C)cc2)cc1	none
O=C(C1CCCN(S(=O)(=O)c2ccc([N+](=O)[O-])cc2)C1)N1CCN(Cc2ccccc2)CC1 (stereo unspecified)	none (no result: TCR-CD3 inh)
CN(C)C(=O)NC1c2ccccc2-c2ccccc21	none
COc1ccc(C(C(=O)NC2CCCC2)N(CCCO)C(=O)c2snc(C(N)=O)c2N)cc1 (stereo unspecified)	none
O=S(=O)(/N=S1\CC=CCN1S(=O)(=O)c1ccccc1)c1ccccc1 (stereo unspecified)	SIAE primary 20.0, PRMT1 FP inh 40.7 | PRMT1 confirm 77.5 | SIAE inh conf inactive
CCCCOCCCNC(=O)C[C@H]1C[C@@]2(C(=O)OC)C(=C[C@H](C(C)(C)C)O[C@@H]2C)N(Cc2ccco2)C1=O	none (no result: TCR-CD3 inh)
O=C(CC1SC(=O)N(c2ccccc2)C1=O)Nc1ccccc1 (stereo unspecified)	SIAE primary 26.0, PRMT1 FP inh 81.0 | PRMT1 confirm 93.2 | SIAE inh conf inactive
Nc1nc(Sc2ccc([N+](=O)[O-])c3nonc23)c2[nH]cnc2n1	SIAE primary 17.4, mABHD4 FP 46.5, PRMT1 FP inh 89.4 | PRMT1 confirm 84.0 | mABHD4 conf 48.6 | SIAE inh conf inactive
COc1ccc(C2CC(c3ccccc3)=NN2c2ccc(C(N)=O)cc2)cc1 (stereo unspecified)	none
CCN(CC)c1c(C)nc2ccc(C(=O)Nc3cc(-c4ccccc4)ccc3OC)cn12	mABHD4 FP 53 | mABHD4 conf 59
